Assay results from paper PMC3319149 (European Journal of Pharmaceutical Sciences, 2012).
“And” between values parts separate entries of the source, which are not always exact repeats. Identical values can stand only once. “Also recorded” adds a separate entry of the source. Like-named read-outs stand apart in the source and are kept apart here. Marks after values point to notes of the source that are not given here. One block for each compound: values may come before it.

How the values were obtained:
NTCP-HEK monolayers = experiment: Passive permeability from uptake in sodium-free buffer, NTCP-HEK monolayers; format: in vitro ADME
NTCP [1] = target: T1, NTCP (Homo sapiens, UniProt Q14973); experiment: Taurocholate uptake inhibition study in NTCP-HEK monolayers; format: cell-based
T1 sequence (Q14973 1-349): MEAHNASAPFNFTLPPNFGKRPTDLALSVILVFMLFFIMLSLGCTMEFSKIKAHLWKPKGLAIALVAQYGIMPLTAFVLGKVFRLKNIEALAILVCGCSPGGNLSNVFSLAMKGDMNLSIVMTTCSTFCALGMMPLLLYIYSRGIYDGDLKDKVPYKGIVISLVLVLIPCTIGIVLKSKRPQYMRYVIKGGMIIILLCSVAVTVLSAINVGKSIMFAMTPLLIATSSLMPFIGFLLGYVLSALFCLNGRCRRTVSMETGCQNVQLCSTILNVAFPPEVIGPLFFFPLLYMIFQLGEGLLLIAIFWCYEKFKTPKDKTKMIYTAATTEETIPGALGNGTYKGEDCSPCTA

ASBT [2] = target: T2, ASBT (Homo sapiens, UniProt Q12908); experiment: Assessment of inhibition type; format: cell-based; conditions: inhibitor 152 μM (I/Ki = 10), taurocholate 1–200 μM
T2 sequence (Q12908 1-348): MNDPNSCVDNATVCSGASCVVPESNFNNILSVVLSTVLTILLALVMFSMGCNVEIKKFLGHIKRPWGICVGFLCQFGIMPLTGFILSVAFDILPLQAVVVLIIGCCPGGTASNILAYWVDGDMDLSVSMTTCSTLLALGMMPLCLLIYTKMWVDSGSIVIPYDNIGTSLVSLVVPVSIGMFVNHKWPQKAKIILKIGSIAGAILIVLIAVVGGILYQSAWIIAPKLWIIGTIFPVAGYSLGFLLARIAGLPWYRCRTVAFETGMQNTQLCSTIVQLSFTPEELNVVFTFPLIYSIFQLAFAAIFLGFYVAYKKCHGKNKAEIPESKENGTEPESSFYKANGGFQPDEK

ASBT [3] = target: T2, ASBT; experiment: Taurocholate uptake inhibition study in ASBT-MDCK monolayers; format: cell-based; conditions: for Ki: read-out: Ki (μM) ASBT, inhibition of [3H]-taurocholate uptake (2.5 μM cold TCA), 10 min, 37 °C
ASBT-MDCK monolayers [4] = experiment: Passive permeability from uptake in sodium-free buffer, ASBT-MDCK monolayers; format: in vitro ADME
NTCP [5] = target: T1, NTCP; experiment: Assessment of inhibition type; format: cell-based; conditions: inhibitor 118 μM (I/Ki = 10), taurocholate 1–200 μM
ASBT [6] = target: T2, ASBT; experiment: Uptake study in ASBT-MDCK monolayers; format: cell-based
NTCP [7] = target: T1, NTCP; experiment: Uptake study in NTCP-HEK monolayers; format: cell-based
How it was run: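 Stably transfected NTCP-HEK cells (hygromycin selection) were seeded at 2.5 × 10⁵/well on poly-D-lysine plates, cultured two days and washed with HBSS. Analogue was given at 1 to 250 μM in HBSS or sodium-free buffer (NaCl replaced by tetraethylammonium chloride). Read-out was acetonitrile lysis then LC/MS. Kinetics were fitted by nonlinear regression (eqns 2, 3). Jmax was normalized to same-occasion taurocholate Jmax. Highest distinguishable Kt = (Jmax/2)/Pp.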

ASBT-MDCK monolayers [8] = conditions: passive permeability, ref Balakrishnan et al., 2006b; cited from earlier work
ASBT [9] = target: T2, ASBT; conditions: read-out: Ki (μM) ASBT; ASBT-MDCK; ref Balakrishnan et al., 2006b; cited from earlier work
[10] = passive permeability, sodium-free buffer, NTCP-HEK
[11] = read-out: Ki (μM) NTCP, inhibition of [3H]-taurocholate uptake (2.5 μM cold taurocholate), NTCP-HEK monolayers, 5 min, 37 °C
[12] = read-out: NTCP inhibitor class (strong / moderate / weak), class by Ki, NTCP-HEK
[13] = Ki (μM) NTCP, inhibition of [3H]-taurocholate uptake (2.5 μM cold taurocholate), NTCP-HEK monolayers, 5 min, 37 °C

Compound: C[C@H](CCC(=O)NCC(=O)O)[C@H]1CC[C@H]2[C@@H]3[C@H](O)C[C@H]4C[C@H](OC(=O)c5cccnc5)CC[C@]4(C)[C@H]3CC[C@]12C [Compound 10, 3-nicotinoyl glycochenodeoxycholate]
- ASBT Norm Jmax (ASBT [6]; Jmax normalized to taurocholate Jmax of the same occasion, ASBT-MDCK): 2.11 and 2.1
- Jmax ASBT (ASBT [6]; not normalized, ASBT-MDCK): 0.000242 nmol/s/cm^2
- ASBT Kt (ASBT [6]; uptake into ASBT-MDCK monolayers, 10 min): 8.49 µM and 8.49 ± 1.34 µM
- NTCP Norm Jmax (NTCP [7]; Jmax normalized to taurocholate Jmax of the same occasion, NTCP-HEK): 1.48
- Jmax NTCP (NTCP [7]; not normalized, NTCP-HEK): 0.00298 nmol/s/cm^2
- NTCP Kt (NTCP [7]; uptake into NTCP-HEK monolayers): 16.3 µM and 16.3 ± 3.0 µM
- NTCP Pp*10^6 (cm/s) (NTCP-HEK monolayers): 12.7±0.9 ×10^−6 cm/s
- Ki (NTCP [1]; [11]): 5.38 ± 0.44 µM
- Ki (NTCP [1]; [12]): < 25 µM
- Ki (ASBT [3]): 6.45 ± 0.66 µM
- ASBT Pp*10^6 (cm/s) (ASBT-MDCK monolayers [4]; MDCK): 5.62±0.13 ×10^−6 cm/s

Compound: C[C@H](CCC(=O)O)[C@H]1CC[C@H]2[C@@H]3[C@@H](O)C[C@@H]4C[C@H](O)CC[C@]4(C)[C@H]3CC[C@]12C [UDCA, ursodeoxycholic acid, reference compound]
- NTCP Pp*10^6 (cm/s) (NTCP-HEK monolayers; [10]): 27.2±0.8 ×10^−6 cm/s
- ASBT Pp*10^6 (cm/s) (ASBT-MDCK monolayers [8]): 21.2±0.9 ^a ×10^−6 cm/s
- Ki (NTCP [1]; [13]): 4.9 ± 0.47 µM
- Ki (ASBT [9]): 22.6 ± 3 µM

Compound: C[C@H](CCC(=O)O)[C@H]1CC[C@H]2[C@@H]3C(=O)C[C@@H]4CC(=O)CC[C@]4(C)[C@H]3CC(=O)[C@]12C [Compound 13, dehydrocholic acid]
- Ki (NTCP [1]; [13]): 355 ± 59 µM
- Ki (NTCP [1]; NTCP inhibitor class (strong / moderate / weak), class by Ki, NTCP-HEK): > 100 µM
- NTCP inhibitor class (strong / moderate / weak) (NTCP [1]; class by Ki, NTCP-HEK): weakly
- Ki (μM) ASBT (ASBT [3]; inhibition of [3H]-taurocholate uptake (2.5 μM cold TCA), 10 min, 37 °C): did not inhibit; also recorded: did not show any ASBT inhibition; also recorded: No inhibition

Compound: COC(=O)CC[C@@H](C)[C@H]1CC[C@H]2[C@@H]3[C@@H](O)C[C@@H]4C[C@H](O)CC[C@]4(C)[C@H]3CC[C@]12C [Compound 16, methyl ursodeoxycholate]
- Ki (NTCP [1]; [11]): 1.22 ± 0.1 µM
- Ki (ASBT [3]): 29.8 ± 5.1 µM

Compound: C[C@H](CCC(=O)NCCS(=O)(=O)O)[C@H]1CC[C@H]2[C@@H]3[C@H](O)C[C@@H]4C[C@H](O)CC[C@]4(C)[C@H]3C[C@H](O)[C@]12C [taurocholate, Taurocholic acid, reference compound]
- taurocholate Kt NTCP (NTCP [7]; value Kt was set to in regression): 5.31 µM

Further lines, with some results ahead:

- NTCP Pp*10^6 (cm/s) (NTCP-HEK monolayers; [10]): 7.26±0.45 ×10^−6 cm/s
- Ki (NTCP [1]; [11]): 11.8 ± 2.1 µM
- Ki (ASBT [3]): 15.2 ± 0.8 µM
- ASBT Pp*10^6 (cm/s) (ASBT-MDCK monolayers [4]; passive permeability, sodium-free buffer, ASBT-MDCK): 0.95±0.05 ×10^−6 cm/s
Compound: C[C@H](CCC(=O)NCC(=O)O)[C@H]1CC[C@H]2[C@@H]3[C@@H](OC(=O)c4cccnc4)C[C@@H]4C[C@H](O)CC[C@]4(C)[C@H]3CC[C@]12C [Compound 8, 7-nicotinoyl glycoursodeoxycholate]
- type of inhibition of ASBT (best fitting model) (ASBT [2]): competitive inhibitor; also recorded: competitive model was the best fitting model
- type of inhibition of NTCP (best fitting model) (NTCP [5]): competitive inhibitor; also recorded: competitive model was the best fitting model

- Ki (NTCP [1]; [11]): 183 ± 32 µM
- Ki (NTCP [1]; [12]): > 100 µM
- Ki (ASBT [3]): 10.3 ± 1.1 µM
Compound: C[C@H](CCC(=O)O)[C@H]1CC[C@H]2[C@@H]3[C@@H](OC(=O)c4ccc(F)cc4)C[C@@H]4C[C@H](O)CC[C@]4(C)[C@H]3CC[C@]12C [Compound 3, 7-(4-fluorobenzoyloxy) ursodeoxycholate]

- NTCP Pp*10^6 (cm/s) (NTCP-HEK monolayers; [10]): 60.7±0.5 ×10^−6 cm/s
- Ki (NTCP [1]; [13]): 0.939 ± 0.057 µM
Compound: C[C@H](CCC(=O)O)[C@H]1CC[C@H]2[C@@H]3[C@H](O)C[C@@H]4C[C@H](O)CC[C@]4(C)[C@H]3CC[C@]12C [CDCA, chenodeoxycholic acid, reference compound]
- ASBT Pp*10^6 (cm/s) (ASBT-MDCK monolayers [8]): 20.7±0.7 ^a ×10^−6 cm/s
- Ki (ASBT [9]): 1.94 ± 0.17 µM
